Assay results from ChEMBL document CHEMBL2029285, “Structure-based design of novel class II c-Met inhibitors: 1. Identification of pyrazolone-based derivatives” (J Med Chem, 2012).

Columns and labels:
[1] = target: T1, Hepatocyte growth factor receptor (Homo sapiens, UniProt P08581); test: Inhibition of HGF-mediated c-met autophosphorylation in serum-starved human PC3 cells after 1 hr by electrochemiluminescent immunoassay; format: cell-based, PC-3
[2] = target: T1, Hepatocyte growth factor receptor; test: Inhibition of recombinant c-met-mediated gastrin phosphorylation by HTRF assay
[3] = target: Vascular endothelial growth factor receptor 2 (Homo sapiens, UniProt P35968); test: Inhibition of VEGFR2
[4] = Volume of distribution at steady-state in Sprague-Dawley rat at 2 mg/kg, iv; format: ADME, organism-based; parameters: dose 2 mg/kg, route intravenous; conditions: in vivo, read-out: Vdss
Method in brief: (§1)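 Male Sprague-Dawley rats, 3 animals per study, given 2 mg/kg iv as a solution in DMSO. Clearance, steady-state volume and half-life were derived from plasma pharmacokinetics.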

[5] = AUC in Sprague-Dawley rat at 5 mg/kg, po; format: ADME, organism-based; parameters: dose 5 mg/kg, route oral; conditions: plasma
Method in brief: (§2)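 Male Sprague-Dawley rats, 3 animals per study, dosed orally at 5 mg/kg as a suspension in 1% Tween 80, 99% OraPlus.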

[6] = system: Mus musculus; test: Inhibition of HGF-mediated c-met autophosphorylation in po dosed Balb/c mouse liver compound administered 2 hrs before and measured after 5 mins of HGF stimulation by electrochemiluminescent assay; format: functional
Method in brief: (§3)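 Balb/c mice were gavaged at 10, 30 or 100 mg/kg. At 2 h postdose, human HGF was injected iv and livers were harvested 5 min later. Phospho-c-Met was quantified by electrochemiluminescent assay and compared with vehicle + HGF. Mean ± SD, n = 3. Terminal plasma concentrations were measured.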

[7] = Clearance in Sprague-Dawley rat at 2 mg/kg, iv; format: ADME, organism-based; parameters: dose 2 mg/kg, route intravenous; conditions: in vivo; method in brief: as §1
[8] = system: Mus musculus; test: Inhibition of HGF-mediated c-met autophosphorylation in Balb/c mouse liver at 10 mg/kg, po administered 2 hrs before and measured after 5 mins of HGF stimulation by electrochemiluminescent assay; format: functional; method in brief: as §3
[9] = target: Insulin-like growth factor 1 receptor (Homo sapiens) (UniProt P08069); test: Inhibition of IGF1R
[10] = Oral bioavailability in Sprague-Dawley rat at 5 mg/kg; format: ADME, organism-based; conditions: in vivo; method in brief: as §2
[11] = Elimination half life in Sprague-Dawley rat at 2 mg/kg, iv; format: ADME, organism-based; parameters: dose 2 mg/kg, route intravenous; conditions: in vivo, read-out: beta t1/2 (converted); method in brief: as §1

Compound: COc1cc2nccc(Oc3ccc(NC(=O)N4CCN(c5ccccc5)C4=O)cc3F)c2cc1OC
- IC50 [1]: 0.053 µM
- Ki [2]: 0.0017 µM

Compound: COc1ccc2c(OCc3nnc4ccc(-c5cc(F)c(F)c(F)c5)cn34)ccnc2c1
- Ki [2]: 0.0048 µM

Compound: COc1cc2nccc(Oc3ccc(N(C)C(=O)c4c(C)n(C)n(-c5ccccc5)c4=O)cc3F)c2cc1OC
- IC50 [1]: > 20 µM
- Ki [2]: > 20 µM

Compound: COc1cc2nccc(Oc3ccc(NC(=S)NC(=O)Cc4ccccc4)cc3F)c2cc1OC
- Ki [3]: 0.103 µM

Compound: COc1cc2nccc(Oc3ccc(NC(=O)c4c(C)n(C)n(-c5ccccc5)c4=O)cc3F)c2cc1OC
- Vd [4]: 0.242 L/kg
- AUC [5]: 258 µM·h
- ED90 [6]: < 30 mg/kg
- inhibition [6]: Dose-dependent effect
- clearance [7]: 0.035 L/h/kg
- inhibition in vivo at 10 mg/kg [8]: 85%
- INH [3]: 6.2 nM
- INH [9]: 65 nM
- bioavailability [10]: 94%
- half-life [11]: 4.6 h
